Reference: ChEMBL document CHEMBL4033642, “Design and synthesis of neolamellarin a derivatives targeting heat shock protein 90” (Eur J Med Chem, 2017)

What was measured:
NCI-H1299 [1] = test: Antiproliferative activity against human H1299 cells after 48 hrs by resazurin dye-based fluorescence assay; assay type: functional, cell-based; details: NCI-H1299, 48 h
Method in brief: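 H1299 non-small-cell lung cells, kept subconfluent, passages 3–30, seeded 2000 cells/well; after 24 h exposed to serial concentrations in serum complete medium, 0.1% DMSO final, for 48 h. Resazurin then added, 16 h at 37 °C; fluorescence read at 544 nm excitation/595 nm emission, proportional to viable cells. IC50 from three repeats.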

NCI-H1299 [2] = test: Induction of apoptosis in human H1299 cells assessed as increase in cleaved PARP levels after 72 hrs by Western blot analysis; assay type: functional, cell-based
Method in brief: (§1)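 H1299 cells seeded in 15 cm dishes at 8 × 10⁴ cells/mL, 24 h, then treated at 7.5 and 15 µM for 72 h at 37 °C; DMSO-only controls. Lysed on ice 30 min, cleared at 10000 × g, protein by BCA. 25–100 µg run on 10% or 12% SDS-PAGE, blotted to nitrocellulose. Probed with antibodies to CDK2, EGFR, p-EGFR (Tyr1068), AKT, p-AKT, cleaved PARP; β-actin loading control; chemiluminescence; three repeats.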

[3] = target: T1, Heat shock protein HSP 90-alpha (Homo sapiens, UniProt P07900); test: Inhibition of HSP90alpha in human H1299 cells assessed as decrease in AKT levels after 72 hrs by Western blot analysis; assay type: cell-based; method in brief: as §1
NCI-H1299 [4] = test: Antiproliferative activity against human H1299 cells assessed as inhibition of cell viability after […] by resazurin dye-based fluorescence assay; assay type: functional
Method in brief: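 H1299 cells, 2000/well, seeded 24 h, then exposed to serial compound concentrations in serum-containing complete medium for 48 h (DMSO vehicle, 0.1% final). Resazurin (2 mg/mL stock) added, 16 h at 37 °C. Fluorescence read at 544 nm ex / 595 nm em; RFU taken as proportional to living cells.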

NCI-H1299 [5] = test: Induction of apoptosis in human H1299 cells assessed as inhibition of expression of CDK2 after 72 hrs by Western blot analysis; assay type: functional, cell-based; method in brief: as §1
[6] = target: T1, Heat shock protein HSP 90-alpha; test: Inhibition of HSP90alpha in human H1299 cells assessed as decrease in phosphorylation of EGFR after 72 hrs by Western blot analysis; assay type: cell-based; method in brief: as §1
[7] = target: T1, Heat shock protein HSP 90-alpha; test: Inhibition of HSP90alpha in human H1299 cells assessed as decrease in EGFR levels after 72 hrs by Western blot analysis; assay type: cell-based; method in brief: as §1
[8] = target: T1, Heat shock protein HSP 90-alpha; test: Inhibition of HSP90alpha in human H1299 cells assessed as decrease in phosphorylation of AKT after 72 hrs by Western blot analysis; assay type: cell-based; method in brief: as §1
[9] = target: T1, Heat shock protein HSP 90-alpha; test: Inhibition of FITC-GA binding to N-terminal domain of HSP90alpha (unknown origin) after 5 hrs by fluorescence polarization assay

COc1cc(-c2cn(Cc3ccc(O)c(O)c3)cc2-c2cc(OC)c(OC)c(OC)c2)cc(OC)c1OC
IC50 (NCI-H1299 [1]): 29.2 µM

C=CCNC1=C2C[C@@H](C)C[C@H](OC)[C@H](O)[C@@H](C)/C=C(\C)[C@H](OC(N)=O)[C@@H](OC)/C=C\C=C(/C)C(=O)NC(=CC1=O)C2=O [TANESPIMYCIN]
IC50 (NCI-H1299 [1]): 0.2 µM

COc1ccccc1Cn1cc(-c2ccc(O)cc2)c(-c2ccc(O)cc2)c1
IC50 (NCI-H1299 [1]): 23.1 µM

COc1ccc(Cn2cc(-c3ccc(O)cc3)c(-c3ccc(O)cc3)c2)c(OC)c1
IC50 (NCI-H1299 [1]): 31.6 µM

COc1ccc(Cn2cc(-c3ccc(O)c(O)c3)c(-c3ccc(O)c(O)c3)c2)cc1OC
Activity (NCI-H1299 [2]): Dose-dependent effect
inhibition [3]: Dose-dependent effect
inhibition (NCI-H1299 [4]): Dose-dependent effect
IC50 (NCI-H1299 [1]): 10.5 µM
inhibition (NCI-H1299 [5]): Dose-dependent effect
inhibition [6]: Dose-dependent effect
inhibition [7]: Dose-dependent effect
inhibition [8]: Dose-dependent effect
IC50 [9]: 0.374 µM

COc1ccc(-c2cn(Cc3ccc(O)cc3)cc2-c2ccc(OC)cc2)cc1
IC50 (NCI-H1299 [1]): 20.5 µM

COc1cccc(Cn2cc(-c3ccc(O)cc3)c(-c3ccc(O)cc3)c2)c1
IC50 (NCI-H1299 [1]): 25.3 µM

COc1ccccc1Cn1cc(-c2ccc(O)c(O)c2)c(-c2ccc(O)c(O)c2)c1
IC50 (NCI-H1299 [1]): 8.6 µM

COc1ccc(-c2cn(Cc3ccccc3O)cc2-c2ccc(OC)cc2)cc1
IC50 (NCI-H1299 [1]): 20.8 µM

COc1cc(-c2cn(Cc3ccc(O)cc3)cc2-c2cc(OC)c(OC)c(OC)c2)cc(OC)c1OC
IC50 (NCI-H1299 [1]): > 100 µM

Oc1ccc(-c2cn(Cc3ccccc3)cc2-c2ccc(O)cc2)cc1
IC50 (NCI-H1299 [1]): 26.9 µM

COc1cc(Cn2cc(-c3ccc(O)c(O)c3)c(-c3ccc(O)c(O)c3)c2)cc(OC)c1OC
Activity (NCI-H1299 [2]): Dose-dependent effect
inhibition [3]: Dose-dependent effect
inhibition (NCI-H1299 [4]): Dose-dependent effect
IC50 (NCI-H1299 [1]): 13.2 µM
inhibition (NCI-H1299 [5]): Dose-dependent effect
inhibition [6]: Dose-dependent effect
inhibition [7]: Dose-dependent effect
inhibition [8]: Dose-dependent effect
IC50 [9]: 0.852 µM

COc1ccc(-c2cn(Cc3ccc(O)c(O)c3)cc2-c2ccc(OC)c(OC)c2)cc1OC
IC50 (NCI-H1299 [1]): 23.4 µM

COc1ccc(Cn2cc(-c3ccc(O)cc3)c(-c3ccc(O)cc3)c2)c(OC)c1OC
IC50 (NCI-H1299 [1]): 25.1 µM

COc1ccc(-c2cn(Cc3ccc(O)cc3)cc2-c2ccc(OC)c(OC)c2)cc1OC
IC50 (NCI-H1299 [1]): 30.6 µM

COc1ccc(Cn2cc(-c3ccc(O)cc3)c(-c3ccc(O)cc3)c2)cc1OC
inhibition (NCI-H1299 [4]): Dose-dependent effect
IC50 (NCI-H1299 [1]): 29.2 µM

COc1ccc(-c2cn(Cc3ccc(O)c(O)c3)cc2-c2ccc(OC)cc2)cc1
inhibition (NCI-H1299 [4]): Dose-dependent effect
IC50 (NCI-H1299 [1]): 19.1 µM

COc1ccc(Cn2cc(-c3ccc(O)cc3)c(-c3ccc(O)cc3)c2)cc1
IC50 (NCI-H1299 [1]): 37.3 µM

COc1ccc(Cn2cc(-c3ccc(O)c(O)c3)c(-c3ccc(O)c(O)c3)c2)cc1
Activity (NCI-H1299 [2]): Dose-dependent effect
inhibition [3]: Dose-dependent effect
inhibition (NCI-H1299 [4]): Dose-dependent effect
IC50 (NCI-H1299 [1]): 8.3 µM
inhibition (NCI-H1299 [5]): Dose-dependent effect
inhibition [6]: Dose-dependent effect
inhibition [7]: Dose-dependent effect
inhibition [8]: Dose-dependent effect
IC50 [9]: 0.752 µM
